Results published in PubChem BioAssay.
Results filed as inconclusive are left out. Active and inactive are the calls of the source.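 The calls were made as follows, unless noted: active = viability increase at or above a cutoff of the median across tested compounds plus 3 SD (cut at about 8.5% in these data, passing the limit was not always enough); inconclusive = some gains above the cutoff, reason not given; inactive = the rest.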

Assays:
[1] = S. cerevisiae growth inhibition in permissive medium (OD615), pilot counter-assay for S. cerevisiae lifespan shortening project, permissive growth control (AID 705;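 active = growth inhibition above 25% in both replicates, a cutoff set 3 SD above the mean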); details: OD615, 24 h, at 10 µM, stronger effect = higher value
Procedure, shortened: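 Test system: Saccharomyces cerevisiae strain carrying genetically modified DeaD replicative-lifespan system; buffer or medium: SC raffinose/galactose permissive medium; dosing: one dose 10 µM, DMSO 0.25% final; times: 24 h exposure, 30 °C; measured by: OD at 615 nm; read-out basis: growth inhibition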

[2] = S. cerevisiae growth inhibition in restrictive medium, OD615, pilot screen, restrictive growth control, yeast lifespan reduction project (AID 706;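 active = growth inhibition above a set limit, 3 SD over mean compound inhibition, in both replicates, cut at about 43% in these data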;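 also: modified DeaD lifespan yeast strain shifted to restrictive glucose medium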); details: OD615, 48 h, at 10 µM, stronger effect = higher value
Procedure, shortened: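 material = engineered S. cerevisiae DeaD strain | buffer or medium = glucose-based CSMM-D restrictive medium | dosing = one concentration, 10 µM final, 0.25% DMSO | schedule = 4 h pre-growth plus 48 h compound exposure, 30 °C | detection = OD615 absorbance reading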

[3] = doxorubicin toxicity protection in MRP-1 cells – H69AR cells, CellTiter-Glo, duplicate, MRP-1 activator project, pilot screen (AID 807); details: H69AR viability with doxorubicin, CellTiter-Glo luminescence; at 10 µM; stronger effect = higher value;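 also: compound pretreatment 18-22 h then 72 h combined with doxorubicin; 0% = doxorubicin alone and 100% = vehicle without doxorubicin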
[4] = viability of HCT116 without oncogenic beta-catenin – human colon tumor cells, pilot screen (AID 823;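 active = cell viability at or below a set limit in both duplicate runs, the limit being the all-compound median minus 4 SD, cut at about 23% in these data, passing the limit was not always enough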;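 also: 0% = wells killed by 20 µM Hyamine and 100% = untreated DMSO cell wells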); details: HCT116 beta-catenin knockout viability, CellTiter-Glo, 60 h; at 10 µM; stronger effect = lower value
[5] = viability of PTEN-null HCT116 cells – cell-based, HCT116 clonal line, CellTiter-Glo, pilot screen (AID 824;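 active = viability at or below 27.92% in each of two runs, the all-compound median minus 4 SD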;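 also: 0% = 20 µM Hyamine control and 100% = vehicle cell control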); details: HCT116 PTEN-deleted viability, 60 h, at 10 µM, stronger effect = lower value
[6] = RAM pathway blockade in budding yeast – dse1pr::URA3 reporter, 5-FOA selection, pilot screen (AID 869;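 active = inhibition over a set limit, the all-compound mean plus 3 SD, in both replicate runs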;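 also: 0% = DMSO wells with no growth and 100% = 10 µM 1-NA-PP1 with full growth; RAM network block rescues cells from 5-FOA so hits raise OD615 growth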); details: S. cerevisiae dse1pr::URA3 5-FOA growth, OD615, 2 d; at 10 µM; stronger effect = higher value; strain carries analog-sensitive mutant Cbk1 kinase
[7] = RAM signaling pathway blockade in yeast – S. cerevisiae, Pdr1DBD-CYC8 efflux-inhibited sensitized strain, primary screen (AID 1298;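 active = RAM network inhibition above 8.4% in each of two replicates, 3 SD over the compound average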;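 also: 0% = DMSO untreated cells without growth and 100% = 10 µM 1-NA-PP1 full growth; higher means more yeast growth rescued from 5-FOA killing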); details: S. cerevisiae cbk1-as DSE1-URA3 strain, 5-FOA growth OD615, 2 d; at 50 µM; stronger effect = higher value

COc1ccc(N(CC(=O)Nc2ccc3c(c2)OCCO3)S(=O)(=O)c2c(C)nn(C)c2C)cc1
inactive: growth inhibition [1] -9.27% | growth inhibition [2] -19.9% | viability increase [3] -2.36% | viability [4] 99.4% | viability [5] 95.9% | inhibition [6] 0.73% | RAM network inhibition [7] 4.15%

COc1ccc(-c2cc(N)n(S(=O)(=O)Cc3ccccc3)n2)c(OC)c1
inactive: growth inhibition [1] -2.75% | growth inhibition [2] -12.7% | viability increase [3] 0.27% | viability [4] 101% | viability [5] 96.8% | inhibition [6] 2.42% | RAM network inhibition [7] 5.13%

CCOC(=O)c1c(NC(=O)c2cc(C3CC3)on2)sc(C(C)=O)c1C
inactive: growth inhibition [1] -3.19% | growth inhibition [2] 0.635% | viability increase [3] -1.49% | viability [4] 104% | viability [5] 93.3% | inhibition [6] 1.64% | RAM network inhibition [7] -0.58%

COC(=O)c1ccccc1NC(=O)Nc1nnc(N2CCCCC2C)s1 (configuration not stated)
inactive: growth inhibition [1] -8.82% | growth inhibition [2] 5.2% | viability increase [3] -0.77% | viability [4] 64.3% | viability [5] 49.8% | inhibition [6] 0.815% | RAM network inhibition [7] 1.05%

COc1cccc(-c2nc(CS(=O)(=O)CC(=O)NCc3ccccc3)c(C)o2)c1
inactive: growth inhibition [1] 6.62% | growth inhibition [2] 8.33% | viability increase [3] -0.84% | viability [4] 94.8% | viability [5] 88.1% | inhibition [6] 1.4% | RAM network inhibition [7] 3.28%

CCCc1cc(C(=O)Nc2ccc(C)cc2)no1
inactive: growth inhibition [1] -3.58% | growth inhibition [2] -5.4% | viability increase [3] -0.63% | viability [4] 101% | viability [5] 97.6% | inhibition [6] 1.32% | RAM network inhibition [7] 1.86%

CCCC(=O)NCCCc1nc2ccccc2n1CC
inactive: growth inhibition [1] -7.75% | growth inhibition [2] 0.985% | viability increase [3] 0.81% | viability [4] 100% | viability [5] 101% | inhibition [6] -0.16% | RAM network inhibition [7] 0.58%

CCCC(=O)C1=C(O)C(C(=O)OC)C(C)(C)CC1=N (configuration not stated)
inactive: growth inhibition [1] 1.4% | growth inhibition [2] -3.15% | viability increase [3] -0.38% | viability [4] 100% | viability [5] 101% | inhibition [6] 1.01% | RAM network inhibition [7] -0.57%

O=C(CNC(=O)c1ccco1)OCC(=O)c1ccccc1
inactive: growth inhibition [1] -8.55% | growth inhibition [2] 3% | viability increase [3] -1.3% | viability [4] 97.3% | viability [5] 94.3% | inhibition [6] 0.98% | RAM network inhibition [7] 0.92%

CCc1nnc(NC(=O)C2Cc3ccccc3C(=O)O2)s1 (configuration not stated)
inactive: growth inhibition [1] -13.9% | growth inhibition [2] -14.9% | viability increase [3] 1.66% | viability [4] 102% | viability [5] 104% | inhibition [6] 1.32% | RAM network inhibition [7] 5.85%

CC1CCCCN1CCn1cnc2c([nH]c3ccccc32)c1=O (configuration not stated)
inactive: growth inhibition [1] -2.21% | growth inhibition [2] 5.29% | viability increase [3] -4.17% | viability [4] 88.1% | viability [5] 87.4% | inhibition [6] -0.135% | RAM network inhibition [7] 4.11%

CCOc1ccc(N(CC(=O)NCc2ccccc2)S(C)(=O)=O)cc1
inactive: growth inhibition [1] -0.02% | growth inhibition [2] -4.28% | viability increase [3] -1.14% | viability [4] 103% | viability [5] 101% | inhibition [6] 0.535% | RAM network inhibition [7] -0.46%

NCCCC(=O)N1c2ccccc2Sc2ccccc21
inactive: growth inhibition [1] -16% | growth inhibition [2] 3.53% | viability increase [3] -2.97% | viability [4] 73.2% | viability [5] 73.9% | inhibition [6] 2.5% | RAM network inhibition [7] 0.52%

O=C(NCc1ccccc1)c1ccc(CN2CCOCC2)cc1
inactive: growth inhibition [1] 7.58% | growth inhibition [2] 2.15% | viability increase [3] -0.24% | viability [4] 100% | viability [5] 104% | inhibition [6] 0.89% | RAM network inhibition [7] 9.41%

CCOC(=O)Cc1nnc(NC(=O)CSc2nncn2C)s1
inactive: growth inhibition [1] -1.1% | growth inhibition [2] 7.44% | viability increase [3] -0.06% | viability [4] 98.5% | viability [5] 94.5% | inhibition [6] 1.5% | RAM network inhibition [7] 2.87%

COc1cc2c(cc1OC)C1=C(C#N)CN(CC(=O)O)CN1CC2
inactive: growth inhibition [1] -0.125% | growth inhibition [2] 11.3% | viability increase [3] -4.43% | viability [4] 106% | viability [5] 96% | inhibition [6] 1.7% | RAM network inhibition [7] 1.9%

COc1ccc(C2CC(c3ccc(F)cc3)Nc3nc(N)nn32)cc1OC (configuration not stated)
inactive: growth inhibition [1] -0.9% | growth inhibition [2] 4.9% | viability increase [3] -0.13% | viability [4] 102% | viability [5] 92.4% | inhibition [6] 1.21% | RAM network inhibition [7] 7.75%

CCOC(=O)N1CCN(C(=O)C(C)(C)Oc2ccc(Cl)cc2)CC1
inactive: growth inhibition [1] -8.16% | growth inhibition [2] -2.48% | viability increase [3] -1.61% | viability [4] 93% | viability [5] 96.1% | inhibition [6] 0.28% | RAM network inhibition [7] 3.09%

c1ccc(OCCOCCSc2ncccn2)cc1
inactive: growth inhibition [1] 1.54% | growth inhibition [2] -1.09% | viability increase [3] 2.36% | viability [4] 101% | viability [5] 98.4% | inhibition [6] 0.395% | RAM network inhibition [7] 3.21%

CN(C(=O)c1ccc(=O)[nH]c1)C1(C(=O)NC2CCCCC2)CCCCC1
inactive: growth inhibition [1] -7.84% | growth inhibition [2] -8.31% | viability increase [3] -0.61% | viability [4] 95.7% | viability [5] 101% | inhibition [6] 0.78% | RAM network inhibition [7] 1.66%

Cc1c(NC(=O)Oc2ccccc2)sc(=S)n1C
inactive: growth inhibition [1] 14.5% | growth inhibition [2] 34.4% | viability increase [3] -3.22% | viability [4] 102% | viability [5] 98.2% | inhibition [6] 1.32% | RAM network inhibition [7] 0.99%

Cc1ccc(Cc2c(C)nc3nc(SCC(=O)NCc4ccco4)nn3c2C)cc1
active: viability [4] 13.2% | viability [5] 10.9%
inactive: growth inhibition [1] 10.4% | growth inhibition [2] 12.9% | viability increase [3] -6.46% | inhibition [6] 0.455% | RAM network inhibition [7] 5.24%

COc1ccccc1OCCC(=O)OCC(=O)NC(=O)NC(C)(C)C
inactive: growth inhibition [1] -2.01% | growth inhibition [2] -17.1% | viability increase [3] -1.52% | viability [4] 85.7% | viability [5] 84.3% | inhibition [6] 2.56% | RAM network inhibition [7] 0.79%

O=C(Cn1cnc2c(nnn2-c2cccc(Cl)c2)c1=O)N1CCOCC1
inactive: growth inhibition [1] -0.49% | growth inhibition [2] -4.46% | viability increase [3] -0.35% | viability [4] 92.5% | viability [5] 96.4% | inhibition [6] 1.79% | RAM network inhibition [7] 1.56%

Cc1ccc2oc3c(c(=O)c2c1)C(c1cccc(O)c1)N(c1ccccn1)C3=O (configuration not stated)
inactive: growth inhibition [1] -2.51% | growth inhibition [2] -0.22% | viability increase [3] -2.59% | viability [4] 79.4% | viability [5] 68.2% | inhibition [6] 1.81% | RAM network inhibition [7] 4.84%

O=C(CCS(=O)(=O)c1ccccc1)Nc1nccs1
inactive: growth inhibition [1] -13.9% | growth inhibition [2] -10.5% | viability increase [3] -8.48% | viability [4] 62.2% | viability [5] 72.7% | inhibition [6] 1.48% | RAM network inhibition [7] 5.64%

Cc1ccc(CC(=O)N2CCC(c3nc4c(nnn4Cc4ccccc4)c(=O)[nH]3)CC2)cc1
inactive: growth inhibition [1] -10.5% | growth inhibition [2] -7.38% | viability increase [3] -1.07% | viability [4] 76.9% | viability [5] 78.9% | inhibition [6] 0.71% | RAM network inhibition [7] 3%

CSCCC1(C(=O)O)NC(c2ccccc2O)C2C(=O)N(C(C)C)C(=O)C21 (configuration not stated)
inactive: growth inhibition [1] 2.37% | growth inhibition [2] 11.6% | viability increase [3] -1.09% | viability [4] 102% | viability [5] 94.7% | inhibition [6] 0.875% | RAM network inhibition [7] 3.49%

C=CCNC(=O)c1ccc(C)cc1Cl
inactive: growth inhibition [1] -13.3% | growth inhibition [2] -2.44% | viability increase [3] -0.26% | viability [4] 95.5% | viability [5] 94.5% | inhibition [6] 1.02% | RAM network inhibition [7] 1.37%

O=C1CSC(=S)N1Cc1cccnc1
active: viability [4] 8.06% | viability [5] 9.45%
inactive: growth inhibition [1] -15.3% | growth inhibition [2] 16.2% | viability increase [3] -8.48% | inhibition [6] 0.82% | RAM network inhibition [7] -0.15%

COc1ccc(-n2c(Cn3c(=O)sc4ccccc43)nnc2SCC(=O)N2CCCC2)cc1
inactive: growth inhibition [1] -1.82% | growth inhibition [2] 17.8% | viability increase [3] 0.25% | viability [4] 104% | viability [5] 102% | inhibition [6] 1.5% | RAM network inhibition [7] 3.39%

CCCNc1nc2c(c(=O)[nH]c(=O)n2C)n1CCc1ccccc1
inactive: growth inhibition [1] -3.82% | growth inhibition [2] 0.97% | viability increase [3] -1.3% | viability [4] 112% | viability [5] 103% | inhibition [6] 1.56% | RAM network inhibition [7] 5.88%

Cn1c2c(c(=O)n(C)c1=O)CN(Cc1ccco1)CN2
inactive: growth inhibition [1] -2% | growth inhibition [2] 5.18% | viability increase [3] -2.84% | viability [4] 95.2% | viability [5] 97.7% | inhibition [6] -0.115% | RAM network inhibition [7] -0.06%

O=C1CC(c2nc3ccccc3[nH]2)CN1Cc1ccccc1 (configuration not stated)
inactive: growth inhibition [1] -0.355% | growth inhibition [2] -0.09% | viability increase [3] -1.02% | viability [4] 101% | viability [5] 95% | inhibition [6] 1.07% | RAM network inhibition [7] 0.96%

O=c1cc(-c2c(F)c(F)c(F)c(F)c2F)oc2c(F)c(F)c(F)c(F)c12
active: viability [4] 1.3% | viability [5] 1.25%
inactive: growth inhibition [1] -8.86% | growth inhibition [2] -6.48% | viability increase [3] -7% | inhibition [6] -0.35% | RAM network inhibition [7] -1.25%

CCn1c(C2CC(=O)N(c3ccc(C)c(C)c3)C2)nc2ccccc21 (configuration not stated)
inactive: growth inhibition [1] -6.54% | growth inhibition [2] 1.06% | viability increase [3] -3.09% | viability [4] 86.7% | viability [5] 89.9% | inhibition [6] -0.35% | RAM network inhibition [7] 0.57%
